This note sets out measurements from the array DNA melting data of Ke et al. (doi:10.1101/2024.01.08.574731).

A short description of data set [1]: melting temperature; fluorescence melt of hairpins on a sequencing array, two-state fit, raised by 9.35 °C to match UV melts. The conditions noted are these: sodium 0.088 M. In short, it runs like this: (§1)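 In 50 mM Na-HEPES pH 8.0 containing 25 mM NaCl, hairpins from the library on a sequenced MiSeq flow cell were imaged for Cy3 fluorescence at 2.5 °C steps up to 60 °C, with Cy3 and quencher oligos annealed. After normalisation to pre-quench Cy3 and to control constructs, two-state fits with bootstrapping gave melting temperature and folding enthalpy. Four replicates were combined by inverse-variance weighting, and fitted temperatures were shifted up by 9.35 °C to match UV melts.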

Data set [2] can be described thus: folding enthalpy; higher = less favourable; fluorescence melt of hairpins on a sequencing array, two-state fit. The following applies: sodium 0.088 M. Put shortly: as §1

In the case of GATCGAGTGATCGATC ((((((....)))))), the Tm in data set [1] came to 55.3 °C. In addition, the folding enthalpy in data set [2] was -40.1 kcal/mol.
Regarding GATCGAGTTATCGATC ((((((....)))))), the Tm in data set [1] amounted to 58.6 °C. Further, the folding enthalpy in data set [2] was -41.7 kcal/mol.
The matching figures for GATCGATAATTCGATC ((((((....)))))): 51.2 °C and -39.6 kcal/mol.
As for GATCGATACATCGATC ((((((....)))))), in data set [1], the Tm was determined as 55.9 °C. The folding enthalpy in data set [2] is -46.2 kcal/mol.
Take GATCGATACCTCGATC ((((((....)))))): the Tm in data set [1] came out at 53.1 °C. Further, in data set [2], the folding enthalpy is -35.1 kcal/mol.
On to GATCGATACGTCGATC ((((((....)))))), for which, in data set [1], the Tm was 54.5 °C. In addition, the folding enthalpy in data set [2] is -38.6 kcal/mol.
For GATCGATACTTCGATC ((((((....)))))), the Tm in data set [1] is 53 °C. The folding enthalpy in data set [2] is -57.9 kcal/mol.
On to GATCGATCCATCGATC ((((((....)))))), for which the Tm in data set [1] was determined as 56.7 °C. In addition, the folding enthalpy in data set [2] is -49.1 kcal/mol.
The matching figures for GATCGATCGCTCGATC ((((((....)))))): 52.4 °C and -37.3 kcal/mol.
The matching figures for GATCGATGAGTCGATC ((((((....)))))): 55.5 °C and -41.6 kcal/mol.
GATCGATGCTCGATC ((((((...)))))): in data set [1], the Tm stood at 51.8 °C. In addition, the folding enthalpy in data set [2] was -37 kcal/mol.
Regarding GATCGATGCTTCGATC ((((((....)))))), the Tm in data set [1] turned out to be 54.9 °C. In addition, the folding enthalpy in data set [2] is -41.9 kcal/mol.
GATCGATTAATCGATC ((((((....)))))): the Tm in data set [1] came out at 55.9 °C. For the same sequence, in data set [2], the folding enthalpy was -43.9 kcal/mol.
For GATCGATTAGTCGATC ((((((....)))))), in data set [1], the Tm was determined as 53.2 °C. In addition, the folding enthalpy in data set [2] is -54.5 kcal/mol.
The matching figures for GATCGATTCCTCGATC ((((((....)))))): 52.3 °C and -41.2 kcal/mol.
With GATCGATTCTTCGATC ((((((....)))))), the Tm in data set [1] amounted to 56.9 °C. For the same sequence, in data set [2], the folding enthalpy was -36.8 kcal/mol.
The matching figures for GATCGATTTCTCGATC ((((((....)))))): 52.5 °C and -36.4 kcal/mol.
As for GATCGATTTTTCGATC ((((((....)))))), the Tm in data set [1] was 54.7 °C. The folding enthalpy in data set [2] was -44.3 kcal/mol.
On to GATCGCAAAAGCGATC ((((((....)))))), for which the Tm in data set [1] stood at 61.9 °C. The folding enthalpy in data set [2] is -29.1 kcal/mol.
With GATCGCAAAGGCGATC ((((((....)))))), in data set [1], the Tm is 63.9 °C. For the same sequence, in data set [2], the folding enthalpy is -41.9 kcal/mol.
The matching figures for GATCGCAACAGCGATC ((((((....)))))): 69.1 °C and -35.4 kcal/mol.
With GATCGCACAAGCGATC ((((((....)))))), the Tm in data set [1] was 69.3 °C. Also, the folding enthalpy in data set [2] is -37 kcal/mol.
With GATCGCACATGCGATC ((((((....)))))), the Tm in data set [1] is 68.3 °C. In addition, the folding enthalpy in data set [2] is -39.8 kcal/mol.
As for GATCGCACCAGCGATC ((((((....)))))), the Tm in data set [1] was 69.3 °C. Besides, the folding enthalpy in data set [2] is -31.2 kcal/mol.
Consider GATCGCACCTGCGATC ((((((....)))))), for which the Tm in data set [1] turned out to be 69.2 °C. The folding enthalpy in data set [2] was -32.3 kcal/mol.
The matching figures for GATCGCACGAAAGTGATC (((..(((....)))))): 36.4 °C and -16.3 kcal/mol.
Consider GATCGCAGAGGCGATC ((((((....)))))), for which the Tm in data set [1] was 66.8 °C. Moreover, in data set [2], the folding enthalpy was -35.8 kcal/mol.
In the case of GATCGCAGGGGCGATC ((((((....)))))), in data set [1], the Tm was 67.5 °C. Also, the folding enthalpy in data set [2] was -34.1 kcal/mol.
As to GATCGCAGGTGCGATC ((((((....)))))), in data set [1], the Tm amounted to 68.4 °C. Moreover, the folding enthalpy in data set [2] was -39.8 kcal/mol.
The matching figures for GATCGCAGTGCGATC ((((((...)))))): 67.6 °C and -30.1 kcal/mol.
The matching figures for GATCGCAGTGGCGATC ((((((....)))))): 67.5 °C and -31.5 kcal/mol.
The matching figures for GATCGCATACGCGATC ((((((....)))))): 69.3 °C and -36.1 kcal/mol.
As for GATCGCATCGGCGATC ((((((....)))))), the Tm in data set [1] is 68.8 °C. In addition, in data set [2], the folding enthalpy is -33.6 kcal/mol.
The matching figures for GATCGCATGGGCGATC ((((((....)))))): 68.5 °C and -40.5 kcal/mol.
As for GATCGCATGTGCGATC ((((((....)))))), the Tm in data set [1] was 68.3 °C. For the same sequence, the folding enthalpy in data set [2] was -37.8 kcal/mol.
In the case of GATCGCCACCGCGATC ((((((....)))))), the Tm in data set [1] is 67.1 °C. Besides, the folding enthalpy in data set [2] is -40.2 kcal/mol.
For GATCGCCAGCGCGATC ((((((....)))))), the Tm in data set [1] turned out to be 63.7 °C. Further, in data set [2], the folding enthalpy is -33.3 kcal/mol.
On to GATCGCCCACGCGATC ((((((....)))))), for which, in data set [1], the Tm turned out to be 68.1 °C. Also, the folding enthalpy in data set [2] was -35 kcal/mol.
